Assays:
[1] = target: T1, Melanin-concentrating hormone receptor 1 (Rattus norvegicus, UniProt P97639); experiment: Antagonist activity at rat MCHR1 expressed in HEK293 cells assessed as effect on calcium mobilization; type: functional, cell-based
Procedure, shortened: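 HEK293 cells stably expressing rat MCH1 were seeded for 16 h, loaded with 1.5 µM Fluo4 in HBSS for 60 min, washed, and preincubated 20 min with a range of test concentrations. They were then challenged with 30 nM MCH peptide. Calcium-driven fluorescence was read on a FLIPR, and IC50 came from nonlinear curve fitting.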

[2] = Drug level in Sprague-Dawley rat plasma at 10 mg/kg, po after 1 hr; type: ADME, organism-based; design: dose 10 mg/kg, route oral
Procedure, shortened: (§1)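 Femoral-artery-cannulated male Sprague-Dawley rats (300-350 g), n = 3, were given 10 mg/kg orally in vehicle. Blood was drawn predose and at 1, 2 and 4 h; brains were collected at 4 h and stored at -80 °C. Plasma or brain homogenate was pooled from three rats per time point, protein-precipitated and analysed by LC/MS/MS. Quantitation limits were 2 ng/mL plasma and 2 ng/g brain.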

[3] = Drug level in Sprague-Dawley rat plasma at 10 mg/kg, po after 4 hrs; type: ADME, organism-based; design: dose 10 mg/kg, route oral; procedure, shortened: as §1
[4] = Drug level in Sprague-Dawley rat brain at 10 mg/kg, po after 4 hrs; type: ADME, organism-based; design: dose 10 mg/kg, route oral; conditions: read-out: Drug uptake; procedure, shortened: as §1
[5] = Drug level in Sprague-Dawley rat plasma at 10 mg/kg, po after 2 hrs; type: ADME, organism-based; design: dose 10 mg/kg, route oral; procedure, shortened: as §1
[6] = target: T1, Melanin-concentrating hormone receptor 1; experiment: Displacement of [3H]SNAP 7941 from rat MCHR1 expressed in HEK293 cells; type: cell-based
Procedure, shortened: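 Membranes from PEAK-RAPID HEK293 cells transiently transfected with rat MCH1 were incubated with varying concentrations of [3H]SNAP-7941. Buffer was 50 mM Tris, 10 mM MgCl2, 0.16 mM PMSF, 1 mM 1,10-phenanthroline, 0.2% BSA, pH 7.4; incubation 25 °C, 90 min. Ki is the mean ± SEM of n = 3.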

[7] = Bioavailability in Sprague-Dawley rat at 2 mg/kg, po and 1 mg/kg, iv; type: ADME, organism-based; conditions: in vivo
Procedure, shortened: (§2)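 Male Sprague-Dawley rats (200-250 g), n = 2, received 1 mg/kg iv, then 2 mg/kg orally in the same rat 24 h later. Plasma was taken from sampled blood by centrifugation and analysed by turbulent-flow LC/MS/MS. For blood/plasma distribution, blood was spiked at 109 ng/mL. Parameters came from plasma concentration-time profiles.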

[8] = Cmax in Sprague-Dawley rat at 2 mg/kg, po and 1 mg/kg, iv; type: ADME, organism-based; conditions: in vivo; procedure, shortened: as §2
[9] = Volume of distribution in Sprague-Dawley rat at 2 mg/kg, po and 1 mg/kg, iv; type: ADME, organism-based; conditions: in vivo, read-out: Vss; procedure, shortened: as §2
[10] = Plasma clearance in Sprague-Dawley rat at 2 mg/kg, po and 1 mg/kg, iv; type: ADME, organism-based; procedure, shortened: as §2
[11] = Half life in Sprague-Dawley rat at 2 mg/kg, po and 1 mg/kg, iv; type: ADME, organism-based; conditions: in vivo; procedure, shortened: as §2
Rattus norvegicus [12] = experiment: Anxiolytic activity in rat assessed as increase in social interaction time at 0.3 mg/kg, po relative to control
[13] = Tmax in Sprague-Dawley rat at 2 mg/kg, po and 1 mg/kg, iv; type: ADME, organism-based; conditions: in vivo; procedure, shortened: as §2
[14] = Blood clearance in Sprague-Dawley rat at 2 mg/kg, po and 1 mg/kg, iv; type: ADME, organism-based; conditions: whole blood; procedure, shortened: as §2
Rattus norvegicus [15] = species: Rattus norvegicus; experiment: Anxiolytic activity in rat assessed as increase in social interaction time relative to control; type: functional
Procedure, shortened: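 Rats were acclimated 5 days, housed singly 5 days and handled 5 min daily. Weight-matched (±5%) unfamiliar pairs got identical treatment 1 h before testing, five pairs per group. Chlordiazepoxide 5 mg/kg was the reference. Pairs were placed 15 min in a floor-gridded arena, sessions were videotaped, and social interaction time was scored.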

[16] = Tmax in Sprague-Dawley rat at 1 mg/kg, po and 1 mg/kg, iv; type: ADME, organism-based; conditions: in vivo
Procedure, shortened: (§3)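 Sprague-Dawley rats were dosed 1 mg/kg orally (n = 2) and 1 mg/kg iv (n = 2). Plasma concentration-time profiles were measured by LC/MS/MS and used for pharmacokinetic analysis.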

[17] = Half life in Sprague-Dawley rat at 1 mg/kg, po and 1 mg/kg, iv; type: ADME, organism-based; conditions: in vivo; procedure, shortened: as §3
[18] = Volume of distribution in Sprague-Dawley rat at 1 mg/kg, po and 1 mg/kg, iv; type: ADME, organism-based; conditions: in vivo, read-out: Vss; procedure, shortened: as §3
[19] = Bioavailability in Sprague-Dawley rat at 1 mg/kg, po and 1 mg/kg, iv; type: ADME, organism-based; conditions: in vivo; procedure, shortened: as §3
[20] = Cmax in Sprague-Dawley rat at 1 mg/kg, po and 1 mg/kg, iv; type: ADME, organism-based; conditions: in vivo; procedure, shortened: as §3
[21] = Plasma clearance in Sprague-Dawley rat at 1 mg/kg, po and 1 mg/kg, iv; type: ADME, organism-based; procedure, shortened: as §3

T1 sequence (P97639 whole entry): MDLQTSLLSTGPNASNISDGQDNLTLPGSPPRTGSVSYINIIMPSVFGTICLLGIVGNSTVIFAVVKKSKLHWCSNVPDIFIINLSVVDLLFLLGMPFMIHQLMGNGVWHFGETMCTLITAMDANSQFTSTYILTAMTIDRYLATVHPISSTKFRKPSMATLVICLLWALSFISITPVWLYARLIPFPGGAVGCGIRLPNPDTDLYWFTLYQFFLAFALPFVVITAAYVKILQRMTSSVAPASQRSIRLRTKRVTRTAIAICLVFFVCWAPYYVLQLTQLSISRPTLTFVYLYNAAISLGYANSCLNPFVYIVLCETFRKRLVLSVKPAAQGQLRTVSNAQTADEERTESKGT

| Compound | IC50 [1] | Ki [6] | other results |
| --- | --- | --- | --- |
| Cc1ccc(NC(=O)C(C)C)cc1C1CCN(CCCNC(=O)C(c2ccccc2)c2ccccc2)CC1 | 27 nM | 3 nM | concentration at 1 h [2]: 69 ng/mL; concentration at 4 h [3]: 75 ng/mL; concentration at 4 h [4]: 13 ng/g; concentration at 2 h [5]: 59 ng/mL |
| CCC(C(=O)NCCCN1CCC(c2cccc(NC(=O)C(C)C)c2)CC1)(c1ccccc1)c1ccccc1 | 190 nM | – | – |
| CC(C)C(=O)Nc1cccc(C2CCN(CCCNC(=O)C(C)(c3ccccc3)c3ccccc3)CC2)c1 | 140 nM | 7.5 nM | – |
| CC(C)C(=O)Nc1cccc(C2CCN(CCCCCCNC(=O)C(c3ccccc3)c3ccccc3)CC2)c1 | 600 nM | 29 nM | – |
| CC(C)C(=O)Nc1cccc(C2CCN(CCCNC(=O)C(c3ccccc3)c3ccccc3)CC2)c1 | 25 nM | 1.9 nM | concentration at 1 h [2]: 15 ng/mL; concentration at 4 h [3]: 15 ng/mL; concentration at 2 h [5]: 12 ng/mL |
| CC(C)C(=O)Nc1cccc(C2CCN(CCCCNC(=O)C(c3ccccc3)c3ccccc3)CC2)c1 | 620 nM | 50 nM | – |
| CC(C)C(=O)Nc1cccc(C2CCN(CCCNC(=O)C(c3ccc(F)cc3)c3ccc(F)cc3)CC2)c1 | 13 nM | 1.4 nM | – |
| CC(C)C(=O)Nc1cccc(C2CCN(CCCCCNC(=O)C(c3ccccc3)c3ccccc3)CC2)c1 | – | 47 nM | – |
| CC(C)C(=O)Nc1cc(C2CCN(CCCNC(=O)C(c3ccc(F)cc3)c3ccc(F)cc3)CC2)c(F)cc1F | 34 nM | 1.8 nM | bioavailability [7]: 48%; Cmax [8]: 80 ng/mL; Vd [9]: 3.6 L/kg; clearance [10]: 40 mL/min/kg; half-life [11]: 2.1 h; Time (Rattus norvegicus [12]): 69.3 s; Tmax [13]: 0.6 h; clearance [14]: 60 mL/min/kg; Activity (Rattus norvegicus [15]): 69.3 s; minimal effective dose (Rattus norvegicus [15]; Rattus norvegicus, read-out: MED): 0.3 mg/kg |
| CCCCCC(C(=O)NCCCN1CCC(c2cccc(NC(=O)C(C)C)c2)CC1)(c1ccccc1)c1ccccc1 | – | 8.5 nM | – |
| CC(C)C(=O)Nc1c(F)cc(F)c(C2CCN(CCCNC(=O)C(c3ccc(F)cc3)c3ccc(F)cc3)CC2)c1F | – | 2.9 nM | – |
| Cc1ccc(NC(=O)C(C)C)cc1C1CCN(CCCNC(=O)[C@H](C)c2ccc(F)cc2)CC1 | 65 nM | 28 nM | – |
| Cc1ccc(NC(=O)C(C)C)cc1C1CCN(CCCNC(=O)C2(c3ccc(F)cc3)CCCC2)CC1 | 44 nM | 3.8 nM | – |
| Cc1ccc(C2CCN(CCCNC(=O)C(c3ccccc3)c3ccccc3)CC2)cc1NC(=O)C(C)C | > 1000 nM | 500 nM | – |
| Cc1ccc(NC(=O)C(C)C)cc1C1CCN(CCCNC(=O)C(O)(c2ccccc2)c2ccccc2)CC1 | 27 nM | 0.6 nM | – |
| CC(C)C(=O)Nc1cccc(C2CCN(CCNC(=O)C(c3ccccc3)c3ccccc3)CC2)c1 | 57 nM | 1.9 nM | – |
| Cc1ccc(NC(=O)C(C)C)cc1C1CCN(CCCNC(=O)[C@@H](C)c2ccc(F)cc2)CC1 | 26 nM | 10 nM | bioavailability [7]: 81%; Cmax [8]: 305 ng/mL; Vd [9]: 3.4 L/kg; clearance [10]: 25 mL/min/kg; half-life [11]: 4.2 h; Tmax [13]: 2.2 h; clearance [14]: 55 mL/min/kg |
| Cc1ccc(NC(=O)C(C)C)cc1C1CCN(CCCNC(=O)C2(c3ccc(F)cc3)CCCCC2)CC1 | 190 nM | 1.9 nM | – |
| Cc1ccc(NC(=O)C(C)C)cc1C1CCN(CCCNC(=O)C(c2ccc(F)cc2)c2ccc(F)cc2)CC1 | 27 nM | 0.62 nM | – |
| Cc1ccc(NC(=O)C(C)C)cc1C1CCN(CCCNC(=O)C(C)c2ccccc2)CC1 (single isomer, unassigned; form 1) | 68 nM | 34 nM | – |
| Cc1ccc(NC(=O)C(C)C)cc1C1CCN(CCCNC(=O)C(C)c2ccccc2)CC1 (single isomer, unassigned; form 2) | 130 nM | 37 nM | – |
| CNC1=Nc2ccc(Cl)cc2C(c2ccccc2)=[N+]([O-])C1 [CHLORDIAZEPOXIDE] | – | – | Time (Rattus norvegicus [12]): 85.1 s |
| COCC1=C(C(=O)OC)[C@H](c2ccc(F)c(F)c2)N(C(=O)NCCCN2CCC(c3cccc(NC(C)=O)c3)CC2)C(=O)N1 [SNAP-7941] | – | 0.25 nM | Tmax [16]: 4 h; half-life [17]: 1.7 h; Vd [18]: 24 L/kg; bioavailability [19]: 6%; Cmax [20]: 2.02 ng/mL; clearance [21]: 153 mL/min/kg |

From ChEMBL document CHEMBL1148740, “Synthesis and SAR investigations for novel melanin-concentrating hormone 1 receptor (MCH1) antagonists Part 1. The discovery of arylacetamides as viable replacements for the dihydropyrimidinone moiety of an HTS hit” (J Med Chem, 2007)
